An excerpt weighted towards active compounds, which were near 3.5% of everything screened.
RGS4 inh = inhibitors of human RGS4; P49798; HEK293 M3R/RGS4 inducible, Fluo-4 calcium flux; stronger effect = higher value; triggered by carbachol at its EC20; B-score at 10 µM; 0.45% of 310,000 active; AID 463165;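 active means B-score, a plate-corrected calcium signal, over three deviations above library mean, with baseline fluorescence within five deviations of library mean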;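 further: RGS4 expression induced by doxycycline in cells with stable M3 receptor; B-score is computed from the integrated fluorescence ratio over baseline after carbachol; higher B-score means a larger calcium signal and so more RGS4 inhibition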
Target sequence (P49798 whole entry, looked up): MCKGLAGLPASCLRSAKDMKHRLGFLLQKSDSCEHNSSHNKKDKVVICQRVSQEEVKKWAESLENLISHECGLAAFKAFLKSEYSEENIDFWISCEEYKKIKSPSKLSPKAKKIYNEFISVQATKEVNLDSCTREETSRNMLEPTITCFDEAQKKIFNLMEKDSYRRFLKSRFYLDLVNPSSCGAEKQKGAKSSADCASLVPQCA
RGS4 pot = potentiators or activators of RGS4 | HEK293 M3R/inducible RGS4, carbachol calcium flux Fluo4; stronger effect = lower value | B-score at 10 µM | 0.92% of 310,000 active;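 active means B-score of the integrated calcium signal more than 4 SD below the library mean, with starting fluorescence not abnormally high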;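 further: negative B-score means reduced calcium response which marks RGS4 activation or potentiation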
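Test system: HEK293 cells with stable M3R and inducible RGS4; also added: carbachol at ECmax as muscarinic agonist stimulus; schedule: dye loading 30 min 37 °C, buffer rest 30 min RT; technique: kinetic calcium fluorescence imaging with Fluo4-AM dye, 2 µM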
MrgX1 antagonist = antagonists of human MrgX1 receptor; Q96LB2; MRGX1-HEK293 calcium flux, Fluo-4, BAM8-22 antagonism; stronger effect = lower value; B-score at 10 µM; 1.3% of 310,000 active; AID 588676;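 active means calcium-response B-score plate-corrected more than 3 library SD below zero, starting fluorescence within 5 deviations, no agonist response on first addition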;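 further: peak minus trough fluorescence over baseline after final BAM8-22 challenge near maximal dose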
Target sequence (Q96LB2 whole entry, looked up): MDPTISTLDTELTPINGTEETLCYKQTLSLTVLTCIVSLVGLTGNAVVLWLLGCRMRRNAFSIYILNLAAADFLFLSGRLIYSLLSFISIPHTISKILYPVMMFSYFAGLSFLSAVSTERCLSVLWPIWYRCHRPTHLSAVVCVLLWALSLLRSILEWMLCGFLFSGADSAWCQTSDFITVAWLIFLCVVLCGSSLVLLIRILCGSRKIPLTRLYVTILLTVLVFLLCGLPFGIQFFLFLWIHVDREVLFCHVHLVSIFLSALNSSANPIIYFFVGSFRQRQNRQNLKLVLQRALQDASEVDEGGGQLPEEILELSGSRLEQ
MrgX1 agonist = human MrgX1 receptor agonism, primary screen. AID 588627. 0.44% of 310,000 active. B-score at 10 µM. MrgX1-HEK293 cells, Fluo-4 calcium fluorescence, agonist mode; stronger effect = higher value;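 active means calcium response B-score plate-corrected fluorescence ratio at least 3 library SD, with starting fluorescence B-score inside 5 SD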
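Test system: HEK293 cells stably expressing human MrgX1 receptor; amount: 15,000 cells per well; doses: compound delivered in addition one of three; times: overnight plating before 1 h dye loading; detection: Fluo-4 NW calcium-flux fluorescence, kinetic read; read-out basis: B-scored fluorescence response ratio; controls: positive and negative controls per plate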
MrgX1 PAM = human MrgX1 positive allosteric modulation, primary screen; MrgX1-HEK293, Fluo-4 calcium flux, FDSS; stronger effect = higher value; B-score at 10 µM; Q96LB2; 0.63% of 310,000 active;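 active means plate-corrected calcium response at least 3 library SD above typical, normal starting fluorescence, not activating the receptor alone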;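 further: compound read alongside a low EC10 to EC30 dose of BAM8-22 agonist; peak minus trough fluorescence over baseline measured at the second addition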
RGS4 act valid = confirmation of RGS4 activators; shares compounds with RGS4 pot; inhibition, % at 10 µM; 89% of 1,100 active; HEK293 M3R/RGS4 inducible, carbachol calcium flux Fluo4;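 active means inhibition above 3 SD of the buffer control wells, cut at about 41% in these data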;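 further: signal is the integrated peak-minus-minimum Fluo4 fluorescence over baseline ratio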
RGS4 act ctr = RGS4 activator counter-screen hit in non-induced cells; shares compounds with RGS4 pot; HEK293 M3R non-induced RGS4, Fluo4 calcium flux; after carbachol challenge at its EC90; inhibition, % at 10 µM; 82% of 1,100 active;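 active means inhibition exceeding 3 SD of buffer-only control wells, cut at about 26% in these data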;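 further: percent drop in integrated peak-minus-baseline over baseline Fluo4 ratio after carbachol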
* marks the source's active call; other numbers are inactive results.

Results for COc1ccc(C(CNc2nc(-c3cccnc3)nc3ccccc23)N(C)C)cc1 (stereo unspecified) ?
RGS4 inh: inactive; RGS4 pot: -9.3*; MrgX1 antagonist: inactive; MrgX1 agonist: inactive; MrgX1 PAM: inactive; RGS4 act valid: 60*; RGS4 act ctr: 84*

Results for Cc1ccc(N2C(=O)CSC2c2c(F)cccc2Cl)cc1 (stereo unspecified) ?
RGS4 inh: inactive; RGS4 pot: -10*; MrgX1 antagonist: inactive; MrgX1 agonist: inactive; MrgX1 PAM: inactive; RGS4 act valid: 93*; RGS4 act ctr: 92*

Results for COc1ccc(C(=O)CC(=O)C(=O)Nc2ccc(Cl)cc2)cc1 ?
RGS4 inh: inactive; RGS4 pot: inactive; MrgX1 antagonist: inactive; MrgX1 agonist: inactive; MrgX1 PAM: inactive

What do the screens show for `CN(C)CC/C=C1/c2ccccc2Sc2ccc(Cl)cc21`?
RGS4 inh: inactive; RGS4 pot: -9.5*; MrgX1 antagonist: inactive; MrgX1 agonist: inactive; MrgX1 PAM: inactive; RGS4 act valid: 94*; RGS4 act ctr: 96*

What do the screens show for `CCOc1ccc(-c2nnc(SCC(=O)O)n2Cc2ccccc2)cc1`?
RGS4 inh: inactive; RGS4 pot: inactive; MrgX1 antagonist: inactive; MrgX1 agonist: inactive; MrgX1 PAM: inactive

How did CC(C)(O)C#Cc1ccc(CN2CCCC(CO)(Cc3cccc(Cl)c3)C2)cc1 (stereo unspecified) do in these assays?
RGS4 inh: inactive; RGS4 pot: -9*; MrgX1 antagonist: inactive; MrgX1 agonist: inactive; MrgX1 PAM: inactive; RGS4 act valid: 76*; RGS4 act ctr: 31*

How did Cc1cc(C)n2c(SCC(=O)Nc3ccc(F)cc3F)nnc2n1 do in these assays?
RGS4 inh: inactive; RGS4 pot: inactive; MrgX1 antagonist: inactive; MrgX1 agonist: inactive; MrgX1 PAM: inactive

How did CC(=O)Nc1cc2c(cc1Br)OCCO2 do in these assays?
RGS4 inh: inactive; RGS4 pot: inactive; MrgX1 antagonist: inactive; MrgX1 agonist: inactive; MrgX1 PAM: inactive

How did Cc1cccc(NC(=O)Nc2cnccn2)c1C do in these assays?
RGS4 inh: inactive; RGS4 pot: inactive; MrgX1 antagonist: inactive; MrgX1 agonist: inactive; MrgX1 PAM: inactive

How did CCCc1ncc(C(O)(c2ccccc2)c2ccc(C)cc2)n1C (stereo unspecified) do in these assays?
RGS4 inh: inactive; RGS4 pot: -7.9*; MrgX1 antagonist: inactive; MrgX1 agonist: inactive; MrgX1 PAM: inactive; RGS4 act valid: 92*; RGS4 act ctr: 63*

Results for CCOC(=O)/C(=N\O)C1=NC(C)(C)Cc2ccccc21 ?
RGS4 inh: inactive; RGS4 pot: inactive; MrgX1 antagonist: inactive; MrgX1 agonist: inactive; MrgX1 PAM: inactive

How did COc1cc2nc(N(CCN(C)C)C(=O)c3ccc4ccccc4c3)sc2cc1OC do in these assays?
RGS4 inh: inactive; RGS4 pot: inactive; MrgX1 antagonist: inactive; MrgX1 agonist: inactive; MrgX1 PAM: inactive

How did CC(C)(C)c1csc(NC(=O)c2cccs2)n1 do in these assays?
RGS4 inh: inactive; RGS4 pot: -8.2*; MrgX1 antagonist: inactive; MrgX1 agonist: inactive; MrgX1 PAM: inactive; RGS4 act valid: 0; RGS4 act ctr: 0

Results for Cc1ccc(N2CN(Cc3cccnc3)CNC2=S)c(C)c1 ?
RGS4 inh: inactive; RGS4 pot: inactive; MrgX1 antagonist: inactive; MrgX1 agonist: inactive; MrgX1 PAM: inactive

Results for CCN1/C(=C\c2ccc3cc(C)ccc3[n+]2CC)Sc2cc(C)c(C)cc21 ?
RGS4 inh: inactive; RGS4 pot: inactive

What do the screens show for `O=C(CN1C(=O)NC2(CCCC2)C1=O)N1CCN(c2ccccc2O)CC1`?
RGS4 inh: inactive; RGS4 pot: inactive; MrgX1 antagonist: inactive; MrgX1 agonist: inactive; MrgX1 PAM: inactive

How did Cc1nc(CN2CCN(Cc3nc(C(c4ccccc4)c4ccccc4)no3)CC2)cs1 do in these assays?
RGS4 inh: inactive; RGS4 pot: -13*; MrgX1 antagonist: inactive; MrgX1 agonist: inactive; MrgX1 PAM: inactive; RGS4 act valid: 92*; RGS4 act ctr: 79*

What do the screens show for `CC(=O)C(/C=N/c1cc(-c2ccc(C)cc2)nn1-c1ccccc1)=C(\C)O`?
RGS4 inh: inactive; RGS4 pot: inactive; MrgX1 antagonist: inactive; MrgX1 agonist: inactive; MrgX1 PAM: inactive

How did Cc1c(C(=O)NCc2ccccn2)oc2ccccc12 do in these assays?
RGS4 inh: inactive; RGS4 pot: inactive; MrgX1 antagonist: inactive; MrgX1 agonist: inactive; MrgX1 PAM: inactive

How did CCN(CC)S(=O)(=O)c1ccc(N2CCc3ccccc3C2)nc1 do in these assays?
RGS4 inh: inactive; RGS4 pot: -10*; MrgX1 antagonist: inactive; MrgX1 agonist: inactive; MrgX1 PAM: inactive; RGS4 act valid: 60*; RGS4 act ctr: 84*

Results for CCc1ccc(NS(=O)(=O)c2cccc3nsnc23)cc1 ?
RGS4 inh: inactive; RGS4 pot: -8.6*; MrgX1 antagonist: inactive; MrgX1 agonist: inactive; MrgX1 PAM: inactive; RGS4 act valid: 72*; RGS4 act ctr: 84*

How did CCCn1c2ccc(C)cc2c2nnc(SCCN3CCCCC3)nc21 do in these assays?
RGS4 inh: inactive; RGS4 pot: -8.9*; RGS4 act valid: 79*; RGS4 act ctr: 84*

Results for CC1CN(c2nc(Nc3ccccc3F)nc(N)c2[N+](=O)[O-])CC(C)O1 (stereo unspecified) ?
RGS4 inh: inactive; RGS4 pot: inactive; MrgX1 antagonist: inactive; MrgX1 agonist: inactive; MrgX1 PAM: inactive

How did COc1ccc(-c2nc3ccccn3c2NCc2ccc3c(c2)OCO3)cc1 do in these assays?
RGS4 inh: inactive; RGS4 pot: -8.6*; MrgX1 antagonist: inactive; MrgX1 agonist: inactive; MrgX1 PAM: inactive; RGS4 act valid: 60*; RGS4 act ctr: 0

What do the screens show for `COc1cc(C(=O)NCC(=O)N/N=C/c2cccnc2)cc(OC)c1OC`?
RGS4 inh: inactive; RGS4 pot: inactive; MrgX1 antagonist: inactive; MrgX1 agonist: inactive; MrgX1 PAM: inactive

Results for Cc1ccc(N(CC(=O)NCc2ccco2)C(=O)CNS(=O)(=O)c2ccccc2)c(C)c1 ?
RGS4 inh: inactive; RGS4 pot: inactive; MrgX1 antagonist: inactive; MrgX1 agonist: inactive; MrgX1 PAM: inactive

From PubChem
